Data taken from publication PMC3961502 (The Journal of investigative dermatology, 2013).

Tests used:
Assay type in all cases: cell-based, human
[1] = test system: MCF-7 cells expressing GFP-PDGFR-β; experiment: PDGFR-GFP / TR-dextran co-localization; settings: MCF-7 pre-incubated with 80 µM dynasore 1 h, then 1 nM PDGF-BB
Outline: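 MCF-7 cells expressing GFP-PDGFR-β were pre-incubated 1 h with 80 µM dynasore in serum-free DMEM. They then received TR-dextran plus 1 nM PDGF-BB ± 10 µM peptide in HBSS for 15 min and were imaged by confocal microscopy. Both channel thresholds were set at 70, and >100 cells were scored per condition. Co-localization index = yellow pixels / (yellow + green pixels).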

PDGFR-β = experiment: PDGFR signaling by Western blot; settings: AHDF preincubated 1 h with 80 µM dynasore, 1 nM PDGF-BB in HBSS (Figure S9)
Outline: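 AHDF primary dermal fibroblasts (passage 8–12, grown in DMEM/10% FBS) were stimulated with 1 nM PDGF-BB ± 10 µM peptide in HBSS. Cells were lysed in Tris pH 7.5 buffer with phosphatase and protease inhibitors, sonicated and boiled. Equal protein was run on 10% SDS-PAGE and blotted to nitrocellulose, blocked in 2% BSA/TBST, and probed overnight at 4°C. Detection used HRP-secondary chemiluminescence, with signal intensity quantified.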

AHDF [2] = experiment: TUNEL apoptosis assay under nutrient deprivation; settings: AHDF in HBSS, 3 days of starvation; 1 nM PDGF, 10 µM P12; >800 cells counted, n=6, mean
AHDF [3] = experiment: cell morphology by phase contrast microscopy under nutrient deprivation; settings: AHDF in HBSS 3 days; 1 nM PDGF, 10 µM P12

Compound: O=C(N/N=C/c1ccc(O)c(O)c1)c1cc2ccccc2cc1O [dynasore]
- PDGF-BB-stimulated internalization of PDGFR-GFP under dynamin inhibition [1]: minimal internalization
- PDGF-BB stimulated p-Akt signal in the presence of dynasore (PDGFR-β): inhibition

Compound: PDGF-BB: platelet-derived growth factor BB, purchased from Invitrogen
- apoptosis, %TUNEL+ (TUNEL positive/DAPI positive) (AHDF [2]): 30%
- cell morphology (AHDF [3]): rounded or shriveled
